In ChEMBL document CHEMBL3421559, “Discovery of 5-(2',4'-difluorophenyl)-salicylanilides as new inhibitors of receptor activator of NF-κB ligand (RANKL)-induced osteoclastogenesis” (Eur J Med Chem, 2015):
Activity calls are given as the source filed them. The rule behind the calls is not given here.

Tests used:
[1] = Retention time of the compound by HPLC analysis; format: physicochemical
Summary of the method: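 Reversed-phase column (5 µm, 4.6 × 250 mm) at 1.0 mL/min with a 0–20% H2O in MeOH gradient.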

[2] = Cytotoxicity against mouse RAW264.7 cells assessed as cell viability at 5 uM after 24 hrs by MTT assay; format: cell-based; settings: read-out: Activity
Summary of the method: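 RAW264.7 cells at 1 × 10^4 per well in DMEM with 10% FBS were exposed to compound for 24 h. After PBS washes, they got 500 µg/mL MTT for 1 h at 37 °C. Formazan was dissolved in DMSO and read at 540 nm. Viability is relative to control, mean ± SD from at least three independent runs.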

[3] = system: RAW264.7; test: Downregulation of RANKL-induced TRAP gene expression in mouse RAW264.7 cells at 2.5 and 5 uM treated for 1 hr prior to incubation with RANKL for 24 hrs by RT-PCR analysis; format: functional, cell-based
Summary of the method: (§1)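 RAW264.7 cells grown a day in DMEM/10% FBS were switched to α-MEM with 100 ng/mL murine RANKL, with or without compound, for 24 h. Trizol RNA (2 µg) was reverse-transcribed with oligo(dT) and amplified with mouse-specific primers. Products were run on 1.5% agarose with EtBr, and band densities normalized to GAPDH.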

[4] = system: RAW264.7; test: Downregulation of RANKL-induced DC-STAMP gene expression in mouse RAW264.7 cells at 2.5 and 5 uM treated for 1 hr prior to incubation with RANKL for 24 hrs by RT-PCR analysis; format: functional, cell-based; summary of the method: as §1
[5] = system: RAW264.7; test: Inhibition of RANKL-induced bone-resorbing activity in mouse RAW264.7 cells assessed as reduction of resorbing pits formed on dentine slices by mature osteoclasts after 4 days by pit formation assay; format: functional, cell-based
Summary of the method: (§2)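 Cells on dentine slices were kept in α-MEM with 10% FBS, 2 mM […] and 100 ng/mL RANKL, with or without compound, and medium was renewed every 2 days. At day 4, cells were removed with 1 M ammonium hydroxide and slices stained with 0.1% toluidine blue. Resorbed area/total area was measured per optical field.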

[6] = system: RAW264.7; test: Inhibition of RANKL-induced bone-resorbing activity in mouse RAW264.7 cells assessed as reduction of resorbing pits formed on dentine slices by mature osteoclasts at 5 uM after 4 days by pit formation assay; format: functional; settings: RAW264.7, Dentine, 96 h; summary of the method: as §2
[7] = system: RAW264.7; test: Inhibition of RANKL-induced NF-kappaB activation in mouse RAW264.7 cells assessed as decrease in nuclear translocation of NF-kappaB at 5 uM treated for 1 hr prior to incubation with RANKL for 24 hrs by Western blot assay relative to control TBP gene expression; format: cell-based
Summary of the method: (§3)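 Cells were pretreated with compound for 1 h in α-MEM/10% FBS, then given RANKL (100 ng/mL) for 24 h. Nuclear extracts (18 µg) were separated on 12% SDS-PAGE and blotted to PVDF, blocked with 5% BSA. Blots were probed overnight-style for 12 h at 4 °C with mAbs (1:1000) to NF-κB p65, NFATc1 and TBP, then HRP anti-rabbit (1:10000), with chemiluminescent detection.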

[8] = system: RAW264.7; test: Inhibition of RANKL-induced NF-kappaB activation in mouse RAW264.7 cells assessed as decrease in nuclear accumulation of NF-kappaB at 5 uM treated for 1 hr prior to incubation with RANKL for 24 hrs by ELISA; format: cell-based
Summary of the method: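 After 1 h compound pretreatment and 24 h RANKL (100 ng/mL), nuclear extracts were tested in a p65 DNA-binding ELISA. The plate is coated with NF-κB response element, followed by primary antibody and tagged secondary antibody, with absorbance read at 450 nm.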

[9] = system: RAW264.7; test: Downregulation of RANKL-induced c-fos gene expression in mouse RAW264.7 cells at 2.5 and 5 uM treated for 1 hr prior to incubation with RANKL for 24 hrs by RT-PCR analysis; format: functional, cell-based; summary of the method: as §1
[10] = system: RAW264.7; test: Downregulation of RANKL-induced cathepsin K gene expression in mouse RAW264.7 cells at 2.5 and 5 uM treated for 1 hr prior to incubation with RANKL for 24 hrs by RT-PCR analysis; format: functional, cell-based; summary of the method: as §1
[11] = system: RAW264.7; test: Downregulation of RANKL-induced MMP-9 gene expression in mouse RAW264.7 cells at 2.5 and uM treated for 1 hr prior to incubation with RANKL for 24 hrs by RT-PCR analysis; format: functional, cell-based; summary of the method: as §1
[12] = system: RAW264.7; test: Downregulation of RANKL-induced NFATc1 gene expression in mouse RAW264.7 cells at 2.5 and 5 uM treated for 1 hr prior to incubation with RANKL for 24 hrs by RT-PCR analysis; format: functional, cell-based; summary of the method: as §1
[13] = system: RAW264.7; test: Inhibition of RANKL-induced osteoclastogenesis in mouse RAW264.7 cells assessed as decrease in TRAP activity after 4 days by TRAP activity assay; settings: RAW264.7, 96 h
[14] = system: RAW264.7; test: Downregulation of RANKL-induced NFATc1 nuclear expression in mouse RAW264.7 cells at 5 uM treated for 1 hr prior to incubation with RANKL for 24 hrs by Western blot analysis relative to control TBP gene expression; format: functional; summary of the method: as §3
[15] = system: RAW264.7; test: Inhibition of RANKL-induced osteoclastogenesis in mouse RAW264.7 cells; format: functional, cell-based
Summary of the method: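 RAW264.7 cells (2 × 10^4 per well) were cultured with 100 ng/mL RANKL in α-MEM/10% FBS, with or without compound. On day 4 they were lysed in 0.1% Triton X-100/50 mM Tris-HCl pH 7.2 on ice. TRAP was assayed with 2 mg/mL 4-nitrophenyl phosphate in 0.09 M citrate for 15 min at 37 °C, stopped with NaOH and read at 405 nm. Values were normalized to BCA protein for IC50.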

Compound	Retention_time [1] [min]	viability at 24 h, 5 µM [2] [%]	IC50 [13] [µM]	further results
COc1ccc(NC(=O)c2cc(-c3ccc(F)cc3F)ccc2O)cc1OC	7.61	98.9	–	–
O=C(Nc1ccccc1C(F)(F)F)c1cc(-c2ccc(F)cc2F)ccc1O	5.44	99.4	–	–
O=C(Nc1ccc(F)c(F)c1)c1cc(-c2ccc(F)cc2F)ccc1O	7.72	78.4	–	–
O=C(Nc1ccc(C(F)(F)F)cc1)c1cc(-c2ccc(F)cc2F)ccc1O	7.87	85.2	–	–
O=C(Nc1cc(F)ccc1F)c1cc(-c2ccc(F)cc2F)ccc1O	7.8	102	3.67	inhibition [3]: Dose-dependent effect; inhibition [4]: Dose-dependent effect; inhibition [5]: Dose-dependent effect; inhibition at 5 µM [6]: 80.5%; fold change (FC) [7]: 0.76; inhibition [8]: Active; inhibition [9]: Dose-dependent effect; inhibition [10]: Dose-dependent effect; inhibition [11]: Dose-dependent effect; inhibition [12]: Dose-dependent effect; fold change (FC) [14]: 0.55
O=C(Nc1ccc(Cl)cc1F)c1ccccc1O	–	–	> 10	IC50 [15]: 15 µM
O=C(Nc1ccc(Cl)cc1F)c1cc(-c2ccc(F)cc2F)ccc1O	9.07	77.5	–	–
O=C(Nc1ccc(F)cc1F)c1cc(-c2ccc(F)cc2F)ccc1O	6.45	110	–	–

Now from value to compound, other results behind:

Retention_time [1] [min]	Compound	viability at 24 h, 5 µM [2] [%]	IC50 [13] [µM]	further results
6.37	C#Cc1cccc(NC(=O)c2cc(-c3ccc(F)cc3F)ccc2O)c1	63	–	–
7.27	O=C(Nc1cccc(C(F)(F)F)c1)c1cc(-c2ccc(F)cc2F)ccc1O	96.7	4.57	–
6.92	N#Cc1cccc(NC(=O)c2cc(-c3ccc(F)cc3F)ccc2O)c1	72.2	2.96	inhibition [3]: Dose-dependent effect; inhibition [4]: Dose-dependent effect; inhibition [5]: Dose-dependent effect; inhibition at 5 µM [6]: 59.3%; fold change (FC) [7]: 0.82; inhibition [8]: Active; inhibition [9]: Dose-dependent effect; inhibition [10]: Dose-dependent effect; inhibition [11]: Dose-dependent effect; inhibition [12]: Dose-dependent effect; fold change (FC) [14]: 0.52
6.84	N#Cc1ccc(NC(=O)c2cc(-c3ccc(F)cc3F)ccc2O)cc1	96.2	–	–
5.89	COc1cccc(NC(=O)c2cc(-c3ccc(F)cc3F)ccc2O)c1	105	–	–
